Measured values from ChEMBL document CHEMBL3244124, “Synthesis of 2-substituted primaquine analogues as potential antimalarials” (J Med Chem, 1978).
Activity calls are given as the source filed them. The rule behind the calls is not given here.

Tests used:
Plasmodium berghei [1] = test: Antimalarial activity against blood stage of Plasmodium berghei infected in mouse assessed as increase in mean survival time at 80 mg/kg, sc; assay type: functional; settings: route subcutaneous
Mus musculus [2] = test: Toxicity in mouse infected with blood stage of Plasmodium berghei assessed as mortality at 160 mg/kg, sc measured on day 1; assay type: organism-based; set-up: dose 160 mg/kg, route subcutaneous; settings: in vivo
Mus musculus [3] = test: Toxicity in mouse infected with blood stage of Plasmodium berghei assessed as mortality at 320 mg/kg, sc measured on day 5; assay type: organism-based; set-up: dose 320 mg/kg, route subcutaneous; settings: in vivo
In short: (§1)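 P. berghei-infected mice, five per group, after subcutaneous dosing. Deaths occurring 2 to 5 days after drug administration are scored as drug toxicity rather than infection.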

Mus musculus [4] = test: Toxicity in mouse infected with blood stage of Plasmodium berghei assessed as mortality at 640 mg/kg, sc measured on day 5; assay type: organism-based; set-up: dose 640 mg/kg, route subcutaneous; settings: in vivo; in short: as §1
Plasmodium berghei [5] = test: Antimalarial activity against blood stage of Plasmodium berghei infected in mouse assessed as increase in mean survival time at 160 mg/kg, sc; assay type: functional; settings: route subcutaneous
Leishmania donovani [6] = test: Antileishmanial activity against Leishmania donovani infected in hamster assessed as inhibition of parasitemia at 52 mg/kg/day, im bid administered for 4 days relative to control; assay type: functional; settings: 96 h, route intramuscular
In short: (§2)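 Hamsters infected with Leishmania donovani were assessed in an 8-day test. Seven animals per drug level received 208, 52 or 13 mg/kg/day. Percent suppression of parasites was calculated against infected, untreated controls (seven to ten animals). Glucantime index G = SD90 of Glucantime / SD90 of the new drug, where SD90 is the dose giving 90% parasite suppression.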

Leishmania donovani [7] = test: Potency index, ratio of glucantime to compound for antileishmanial activity against Leishmania donovani infected in hamster assessed as 90% suppression of parasitemia at 13 to 208 mg/kg/day, im bid administered 4 days measured for 8 days; assay type: functional; settings: route intramuscular; in short: as §2
Mus musculus [8] = test: Toxicity in mouse infected with blood stage of Plasmodium berghei assessed as mortality at 160 mg/kg, sc measured on day 2; assay type: organism-based; set-up: route subcutaneous, dose 160 mg/kg; settings: in vivo; in short: as §1
Leishmania donovani [9] = test: Potency index, ratio of glucantime to compound for antileishmanial activity against Leishmania donovani infected in hamster assessed as 90% suppression of parasitemia at 13 mg/kg/day, im bid administered 4 days measured for 8 days; assay type: functional; settings: route intramuscular; in short: as §2
Plasmodium cynomolgi = test: Antimalarial activity against sporozoite stage of Plasmodium cynomolgi infected in rhesus monkey assessed as radical curative activity measured for 90 days; assay type: functional, organism-based
Mus musculus [10] = test: Toxicity in mouse infected with blood stage of Plasmodium berghei assessed as mortality at 320 mg/kg, sc measured on day 2; assay type: organism-based; set-up: dose 320 mg/kg, route subcutaneous; settings: in vivo; in short: as §1
Plasmodium berghei [11] = test: Antimalarial activity against blood stage of Plasmodium berghei infected in mouse assessed as increase in mean survival time at 640 mg/kg, sc; assay type: functional; settings: route subcutaneous
Plasmodium berghei [12] = test: Antimalarial activity against blood stage of Plasmodium berghei infected in mouse assessed as increase in mean survival time at 320 mg/kg, sc; assay type: functional; settings: route subcutaneous
Mus musculus [13] = test: Toxicity in mouse infected with blood stage of Plasmodium berghei assessed as mortality at 640 mg/kg, sc measured on day 2; assay type: organism-based; set-up: dose 640 mg/kg, route subcutaneous; settings: in vivo; in short: as §1
[14] = test system: Trypanosoma brucei rhodesiense; test: Antitrypanosomal activity against blood stage of Trypanosoma rhodesiense infected in mouse; assay type: functional, organism-based
Mus musculus [15] = test: Toxicity in mouse infected with blood stage of Plasmodium berghei assessed as mortality at 640 mg/kg, sc measured on day 3; assay type: organism-based; set-up: dose 640 mg/kg, route subcutaneous; settings: in vivo; in short: as §1
Leishmania donovani [16] = test: Potency index, ratio of glucantime to compound for antileishmanial activity against Leishmania donovani infected in hamster assessed as 90% suppression of parasitemia at 208 mg/kg/day, im bid administered 4 days measured for 8 days; assay type: functional; settings: route intramuscular; in short: as §2
Schistosoma mansoni = test: Antiparasitic activity against Schistosoma mansoni infected in mouse assessed as survival up to 49 days at 1280 mg/kg, sc administered through peanut oil on day 2 post infection; assay type: functional, organism-based; set-up: dose 1280 mg/kg
Mus musculus [17] = test: Toxicity in mouse infected with blood stage of Plasmodium berghei assessed as mortality at 80 to 640 mg/kg, sc measured for 5 days; assay type: organism-based; set-up: dose 80-640 mg/kg, route subcutaneous; settings: in vivo, 120 h; in short: as §1
Leishmania donovani [18] = test: Potency index, ratio of glucantime to compound for antileishmanial activity against Leishmania donovani infected in hamster assessed as 90% suppression of parasitemia at 3.25 mg/kg/day, im bid administered 4 days measured for 8 days; assay type: functional; settings: route intramuscular

Row | Compound | Survival (Plasmodium berghei [1]) [days] | Activity (Mus musculus [3]) | Activity (Mus musculus [4]) | Survival (Plasmodium berghei [5]) [days] | Activity (Mus musculus [8]) | Activity (Plasmodium cynomolgi) | Survival (Plasmodium berghei [11]) [days] | Survival (Plasmodium berghei [12]) [days] | also measured
1 | COc1cc(NC(C)CCCN)c2nc(N(C)C)ccc2c1.O=C(O)/C=C/C(=O)O (stereo unspecified) | 4.9 | Toxic | Toxic | 5.2 | – | – | – | – | Activity (Mus musculus [2]): Toxic; inhibition in vivo at 52 mg/kg/day (Leishmania donovani [6]): 99%
2 | COc1cc(NC(C)CCCN)c2ncccc2c1 (stereo unspecified) [PRIMAQUINE] | 9.4 | Toxic | Toxic | 10.8 | Toxic | – | – | – | Ratio (Leishmania donovani [7]): 0.96
3 | COc1cc(NC(C)CCCN)c2nc(OC)ccc2c1.O=C(O)/C=C\C(=O)O (stereo unspecified) | 6.1 | Toxic | Toxic | 7.9 | – | inactive | – | – | Ratio (Leishmania donovani [9]): 2.4; Activity (Mus musculus [2]): Toxic
4 | C=Cc1ccc2cc(OC)cc(NC(C)CCCN)c2n1.O=C(O)/C=C/C(=O)O (stereo unspecified) | 2.9 | – | – | 3.3 | Toxic | – | 7.9 | 5.3 | Activity (Mus musculus [10]): Toxic; Activity (Mus musculus [13]): Toxic
5 | COc1cc(NC(C)CCCN)c2nc(Cl)ccc2c1.O=C(O)/C=C\C(=O)O (stereo unspecified) | 1.2 | – | – | 3 | Toxic | inactive | 5.5 | 4 | Activity [14]: inactive; Activity (Mus musculus [15]): Toxic; Activity (Mus musculus [10]): Toxic; Ratio (Leishmania donovani [16]): 0.3
6 | COc1cc(NC(C)CCCN)c2nc(N)ccc2c1.O=C(O)/C=C\C(=O)O (stereo unspecified) | – | – | – | – | – | – | – | – | Ratio (Leishmania donovani [7]): 0; Activity (Schistosoma mansoni): inactive
7 | CCc1ccc2cc(OC)cc(NC(C)CCCN)c2n1.O=C(O)/C=C\C(=O)O (stereo unspecified) | 6.7 | – | – | 8.3 | – | inactive | 13.9 | 9.9 | Activity (Mus musculus [17]): Non-toxic; Activity (Schistosoma mansoni): inactive; Ratio (Leishmania donovani [18]): 10
